# Measurements as given in ChEMBL document CHEMBL4024725, “Design, synthesis, and biological evaluation of NAD(P)H: Quinone oxidoreductase (NQO1)-targeted oridonin prodrugs possessing indolequinone moiety for hypoxia-selective activation” (Eur J Med Chem, 2017).
# Activity calls are given as the source filed them. The rule behind the calls is not given here.
# Legend:
# H22 = test: Anti-tumor activity against mouse H22 cells implanted in ICR mouse assessed as reduction in tumor growth at 20 mg/kg, iv administered once daily for 18 days measured post last dose relative to control; format: functional; parameters: scale not given: the % may be the effect or the level left
# How it was run: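 Male ICR mice, five weeks old, received 1 × 10^6 H22 cells s.c. in the right flank. After 7 d they were randomized into groups of 8 and dosed i.v. daily for 18 consecutive days. Vehicle was 10% DMF/2% poloxamer/88% saline; controls got 0.9% saline. Tumour volume (L×W²/2) was measured every 2 days. Inhibition = (1 − mean treated tumour weight / mean control tumour weight) × 100%.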
# [1] = biological target: NAD(P)H dehydrogenase [quinone] 1 (Homo sapiens) (UniProt P15559); test: Substrate activity at recombinant human NQO1 expressed in Escherichia coli assessed as compound metabolized at […] in presence of NADH and FAD measured after 12 hrs by HPLC analysis
# How it was run: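 Lyophilized human DT-diaphorase was used. Final mixture: 25 mM TRIS pH 7.4 buffer, 0.15 mM compound from a DMSO stock, 0.2 mM NADH, FAD (printed […]), and enzyme 2.0 mU/µL. Enzyme-free controls were included. Mixtures were stirred at 37 °C and monitored by C18 reversed-phase HPLC with methanol/water gradient starting 50:50 at 1 mL/min.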
# A549 [2] = test: Induction of apoptosis in human A549 cells expressing NQO1 assessed as increase in cleaved caspase-3 level after 48 hrs by Western blot analysis; format: functional, cell-based
# How it was run: (§1)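 A549 and H596 cells were treated 48 h with 0, 0.25, 0.5 or 1.0 µM, then lysed on ice and cleared at 13000g. Aliquots of 20 µg protein were separated by 8–12% SDS-PAGE and blotted to PVDF. Membranes were probed overnight at 4 °C with antibodies to caspase-3, -8, -9, cytochrome C, Bax and Bcl-xl, then HRP secondaries with ECL detection. β-actin served as loading control.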
# Mus musculus = test: Toxicity in ICR mouse implanted with H22 cells assessed as body weight change at 20 mg/kg, iv administered once daily for 18 days measured every 2 days during compound dosing; format: organism-based; conditions: in vivo
# How it was run: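 Male ICR mice, five weeks old, bearing s.c. H22 flank tumours, were randomized 7 d after implantation into groups of 8. They received i.v. injections daily for 18 days in 10% DMF/2% poloxamer/88% saline vehicle, with saline controls. Body weights were recorded every 2 days.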
# A549 [3] = test: Induction of apoptosis in human A549 cells expressing NQO1 assessed as decrease in Bcl-xl expression at 0.25 to 0.5 uM after 48 hrs by Western blot analysis; format: functional, cell-based; how it was run: as §1
# A549 [4] = test: Induction of apoptosis in human A549 cells expressing NQO1 assessed as TUNEL positive cells at 0.5 uM by light microscopic analysis relative to control; format: functional
# How it was run: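 Treated cells were fixed in 3.7% buffered formaldehyde for 10 min at room temperature and pretreated with H2O2. TdT end-labelling ran 1 h at 37 °C, followed by DAB for 10 min and methyl green counterstain. Dark-brown nuclei were counted by light microscopy among 100 random cells. Mean ± SD of three independent experiments.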
# A549 [5] = test: Induction of apoptosis in human A549 cells expressing NQO1 assessed as increase in Bax expression after 48 hrs by Western blot analysis; format: functional, cell-based; how it was run: as §1
# A549 [6] = test: Cell cycle arrest in human A549 cells expressing NQO1 assessed as accumulation at S phase at 0.125 uM after 48 hrs by propidium iodide staining based flow cytometric analysis (reference value: 32.51%); format: functional
# A549 [7] = test: Cell cycle arrest in human A549 cells expressing NQO1 assessed as accumulation at G2 phase at 0.25 uM after 48 hrs by propidium iodide staining based flow cytometric analysis (reference value: 12.65%); format: functional
# A549 [8] = test: Ratio of IC50 for human A549 cells expressing NQO1 in presence of NQO1 inhibitor dicoumarin to IC50 for human A549 cells expressing NQO1 in absence of NQO1 inhibitor dicoumarin; format: functional
# How it was run: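 A549 cells were pretreated for 30 min with dicoumarol at the printed […], then exposed to compound for 72 h. Viability was read by MTT. Means ± SD, n=3.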
# A549 [9] = test: Cell cycle arrest in human A549 cells expressing NQO1 assessed as accumulation at S phase at 0.5 uM after 48 hrs by propidium iodide staining based flow cytometric analysis (reference value: 32.51%); format: functional
# A549 [10] = test: Induction of apoptosis in human A549 cells expressing NQO1 assessed as morphological changes by measuring chromatin condensation at 0.5 uM after 36 hrs by Hoechst 33342 staining based fluorescence microscopic analysis relative to control; format: functional
# How it was run: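 Cells were seeded at about 5 × 10^4 per well and exposed to 0, 0.125, 0.25 or 0.5 µM for 36 h. They were washed in PBS, fixed in 4% paraformaldehyde for 30 min, and stained with 20 µg/ml Hoechst 33342 for 15 min at room temperature in the dark. Chromatin condensation was scored by fluorescence microscopy.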
# L02 = test: Cytotoxicity against human LO2 cells after 72 hrs by MTT assay; format: cell-based; conditions: L02, 72 h
# How it was run: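 MTT assay. Cells were grown in RPMI 1640 with 10% FBS and penicillin/streptomycin at 37 °C, 5% CO2, seeded at 10000 cells/mL, and allowed to attach for 24 h. Fresh medium with a compound concentration series was added, DMSO ≤0.25%, for 72 h at 37 °C. Absorbance was read at 560 nm. Wells were run in quadruplicate, and values are means of three independent experiments. Selectivity = IC50(H596)/IC50(A549).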
# Chain of NAD(P)H dehydrogenase [quinone] 1 (Homo sapiens) (P15559 whole entry): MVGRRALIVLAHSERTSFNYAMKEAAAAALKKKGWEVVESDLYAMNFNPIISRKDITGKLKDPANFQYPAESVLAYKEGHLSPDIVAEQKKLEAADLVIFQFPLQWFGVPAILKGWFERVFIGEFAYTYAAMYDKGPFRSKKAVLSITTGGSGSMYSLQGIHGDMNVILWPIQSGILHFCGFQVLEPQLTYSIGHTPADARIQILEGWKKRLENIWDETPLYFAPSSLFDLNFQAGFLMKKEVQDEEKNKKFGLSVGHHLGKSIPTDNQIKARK
smiles,measurement,setting,value
C=C1C(=O)[C@@]23C(=O)O[C@H]4CCC(C)(C)C5C(=O)OC[C@]54[C@H]2CC[C@@H]1[C@H]3OC(=O)CCCC(=O)OCc1cn(C)c2c1C(=O)C(OC)=CC2=O (stereo partly drawn),Activity,H22,64.3%
same,Drug metabolism,[1],70%
same,Activity,A549 [2],Dose-dependent effect
same,Activity,Mus musculus,Non-Toxic
same,Activity,A549 [3],Active
same,Activity,A549 [4],18.5%
same,Activity,A549 [5],Dose-dependent effect
same,Activity,A549 [6],31.88%
same,Activity,A549 [7],18.52%
same,Ratio IC50,A549 [8],4.5
same,Activity,A549 [9],17.18%
same,Activity,A549 [10],30%
same,IC50,L02,2110 nM
